This is an account of results in ChEMBL document CHEMBL4145675, “2-Phenylquinoline S. aureus NorA Efflux Pump Inhibitors: Evaluation of the Importance of Methoxy Group Introduction” (J Med Chem, 2018).

Molecules are shown by their SMILES. Converted amounts (≈) assume the structure as drawn. The source made the active and inactive calls. The rule behind the calls is not given here.

Data set [1] deals with T1, Quinolone resistance protein NorA (Staphylococcus aureus) (UniProt P0A0J7).
T1 sequence (whole entry): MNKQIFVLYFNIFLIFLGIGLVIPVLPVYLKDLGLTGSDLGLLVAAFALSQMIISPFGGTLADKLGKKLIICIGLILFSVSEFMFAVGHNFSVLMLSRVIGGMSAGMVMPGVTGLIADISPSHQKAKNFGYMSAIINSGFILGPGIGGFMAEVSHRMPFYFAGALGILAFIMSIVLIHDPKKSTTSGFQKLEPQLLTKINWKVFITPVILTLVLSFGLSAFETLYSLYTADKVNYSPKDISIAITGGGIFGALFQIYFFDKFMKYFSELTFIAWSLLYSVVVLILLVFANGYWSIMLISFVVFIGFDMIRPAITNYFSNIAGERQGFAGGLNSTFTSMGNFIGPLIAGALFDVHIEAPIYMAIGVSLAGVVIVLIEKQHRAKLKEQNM
Description: Inhibition of NorA in Staphylococcus aureus SA-1199B expressing GrlA A116E mutant assessed as reduction in EtBr efflux at 50 uM incubated for 5 mins by fluorescence based assay. An outline of the steps: (§1)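 Cells were grown overnight in cation-supplemented Mueller-Hinton broth at 35 °C and subcultured to OD600 0.7–0.8. They were loaded at OD600 0.8 with 25 µM EtBr plus 100 µM CCCP (final) for 20 min at room temperature. Cells were then resuspended in fresh broth with or without compound, 50 µM for the single-point screen or a concentration series for IC50. Fluorescence (ex 485/em 645 nm) was read for 5 min. Inhibition was calculated from the fluorescence decrease versus untreated cells. Biological triplicate, each run twice.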

Data set [2] concerns the target Quinolone resistance protein NorA (Staphylococcus aureus, UniProt P0A0J7, A116E). Put plainly: Inhibition of NorA in Staphylococcus aureus SA-1199B expressing GrlA A116E mutant assessed as reduction in EtBr efflux incubated for 5 mins by fluorescence based assay. The method in brief: as §1
For data set [3], the system named is Staphylococcus aureus. Put plainly: Antimicrobial activity against Staphylococcus aureus SA-1199B expressing wild type norA and co-expressing GrlA A116E mutant by microdilution method. Conditions: in vivo. The data set is classed as organism-based. The method in brief: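 CLSI broth microdilution MIC of the compound alone. Strains: SA-K1902 (norA deleted), SA-K2378 (SA-K1902 carrying norA plus its promoter on multicopy plasmid pCU1), SA-1199B (norA overexpressing, GrlA A116E).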

The target in data set [4] is T1, Quinolone resistance protein NorA (Staphylococcus aureus). Put plainly: Inhibition of NorA in Staphylococcus aureus SA-1199B expressing GrlA A116E mutant assessed as minimal potentiating drug concentration causing 8 fold reduction in ciprofloxacin MIC by microdilution method based Checkerboard assay.
The subject of data set [5] is Staphylococcus aureus. Put plainly: Synergistic potentiation of ciprofloxacin-induced antimicrobial activity against wild type Staphylococcus aureus ATCC 25923 at 0.78 to 100 ug/ml by microdilution method based Checkerboard assay. The data set is classed as functional, organism-based.
The target of data set [6] is T1, Quinolone resistance protein NorA (Staphylococcus aureus). Put plainly: Inhibition of NorA in Staphylococcus aureus SA-1199B expressing GrlA A116E mutant assessed as synergistic potentiation of ciprofloxacin-induced antimicrobial activity at 0.78 to 100 ug/ml by microdilution method based Checkerboard assay.
The target is the same in data set [7]. Put plainly: Inhibition of NorA in Staphylococcus aureus SA-1199B expressing GrlA A116E mutant assessed as synergistic potentiation of ciprofloxacin-induced antimicrobial activity by measuring reduction in ciprofloxacin MIC at 0.78 ug/ml by microdilution method based Checkerboard assay.
For data set [8], the system named is Staphylococcus aureus. Put plainly: Synergistic potentiation of ciprofloxacin-induced antimicrobial activity against norA deleted Staphylococcus aureus SA-K1902 at 0.78 to 100 ug/ml by microdilution method based Checkerboard assay. The data set is classed as functional, organism-based.
Data set [9] in a line: Cytotoxicity in human HepG2 cells assessed as reduction in cell viability incubated for 24 hrs by ATP bioluminescence assay. The data set is classed as cell-based. An outline of the steps: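 Cells were grown to confluence overnight in RPMI 1640 with 10% heat-inactivated fetal calf serum, penicillin and streptomycin. Monolayers were exposed for 24 h at 37 °C to scalar concentrations (0-250 µg/mL). Viability was read by ATP bioluminescence, each concentration in triplicate. CC50 is the concentration reducing cell number by 50% versus untreated controls.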

Data set [10] relates to Staphylococcus aureus. Put plainly: Antimicrobial activity against Staphylococcus aureus ATCC 25923 by microdilution method. The format is organism-based. As to conditions: in vivo. The method in brief: (§2)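 Broth microdilution MIC per CLSI guidelines. ATCC 25923 is norA wild-type. SA-1199B overexpresses norA and carries an A116E GrlA substitution.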
The test system of data set [11] is Staphylococcus aureus. Description: Antimicrobial activity against Staphylococcus aureus SA-1199B expressing wild type norA by microdilution method. The data set is classed as organism-based. Conditions: in vivo. An outline of the steps:
as §2

The subject of data set [12] is Staphylococcus aureus. Description: Antimicrobial activity against mepA deficient Staphylococcus aureus SA-K2885 by microdilution method. The data set is classed as organism-based. As to conditions: in vivo. An outline of the steps:
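CLSI broth microdilution MIC of the compound alone in norA-deleted strains. SA-K2885 carries empty pALC2073 and SA-K2886 carries pALC2073-mepA (xyl/tetO promoter). 0.05 µg/mL tetracycline was present throughout to induce.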

Data set [13] has as its system Staphylococcus aureus. Description: Induction of membrane depolarization in Staphylococcus aureus SA-1199B expressing wild type norA at 1 to 10 ug/ml incubated for 30 mikns by DiOC2(3) fluorescent probe based cytofluorimetry. The data set is classed as organism-based. Conditions: in vivo. The method in brief:
(§3)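 SA-1199B was grown in MHB at 37 °C to OD600 0.6, washed, and diluted to 1×10^6 CFU/mL in filtered PBS. DiOC2(3) was added at 30 µM final, and compound at 1, 5 or 10 µg/mL for 30 min. CCCP 5 µM final served as positive control. Flow cytometry with 488 nm excitation gave a red/green ratio normalized to the DiOC2(3) blank, expressed as % depolarized versus drug-free control.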

The subject of data set [14] is Staphylococcus aureus. Put plainly: Induction of membrane depolarization in Staphylococcus aureus SA-1199B expressing wild type norA at 1 ug/ml incubated for 30 mikns by DiOC2(3) fluorescent probe based cytofluorimetry. The data set is classed as organism-based. Conditions: in the assay text read “overexpressing norA” for “expressing wild type norA”. The method in brief:
as §3

A short description of data set [15]: Metabolic stability in mouse liver microsomes assessed as parent compound remaining at 50 uM in presence of NADPH regenerating system incubated for 120 mins by UPLC/MS analysis. Conditions: read-out: Stability. The format is ADME, microsome. An outline of the steps: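 1 mg/mL mouse liver microsomes in 0.1 M Tris-HCl pH 7.4 with test compound at 50 µM, DMSO up to ~3%. Preincubated 5 min at 37 °C, then started with NADPH regeneration system. Stopped at 120 min with cold methanol and centrifuged. Supernatant analysed by UPLC/MS (ESI, tandem quadrupole).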

The next data set concerns the target Cytochrome P450 3A4 (Homo sapiens, UniProt P08684). Description: Inhibition of human recombinant CYP3A4 at 1 uM using beetle D-luciferin as substrate by CYP450-Glo assay. The format is ADME. As to conditions: recombinant enzyme. An outline of the steps: (§4)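 Luminescent P450-Glo assay in which recombinant human CYP3A4 or CYP2D6 converts a beetle D-luciferin derivative to D-luciferin. Compound was tested at 1 and 10 µM.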

Data set [16] addresses T2, Cytochrome P450 2D6 (Homo sapiens, UniProt P10635). Put plainly: Inhibition of human recombinant CYP2D6 at 10 uM using beetle D-luciferin as substrate by CYP450-Glo assay. The data set is classed as ADME. Conditions: recombinant enzyme. An outline of the steps: as §4
Data set [17] deals with T2, Cytochrome P450 2D6. Description: Inhibition of human recombinant CYP2D6 at 1 uM using beetle D-luciferin as substrate by CYP450-Glo assay. The data set is classed as ADME. Conditions: recombinant enzyme. The method in brief:
as §4

T2 sequence (P10635 whole entry): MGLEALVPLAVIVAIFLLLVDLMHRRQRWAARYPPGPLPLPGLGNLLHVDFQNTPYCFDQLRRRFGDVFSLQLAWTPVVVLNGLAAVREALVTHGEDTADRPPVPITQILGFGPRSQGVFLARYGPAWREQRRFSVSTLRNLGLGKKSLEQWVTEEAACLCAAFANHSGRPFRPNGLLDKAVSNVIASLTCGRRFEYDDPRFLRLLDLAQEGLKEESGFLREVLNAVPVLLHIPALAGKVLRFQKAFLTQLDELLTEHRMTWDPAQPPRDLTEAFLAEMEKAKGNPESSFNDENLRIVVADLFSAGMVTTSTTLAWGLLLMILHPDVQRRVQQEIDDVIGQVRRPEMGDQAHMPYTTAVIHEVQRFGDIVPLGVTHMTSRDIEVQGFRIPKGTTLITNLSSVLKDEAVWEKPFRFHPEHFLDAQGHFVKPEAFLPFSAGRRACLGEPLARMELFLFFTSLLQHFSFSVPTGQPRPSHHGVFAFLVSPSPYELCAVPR
Chain of Cytochrome P450 3A4 (P08684 whole entry): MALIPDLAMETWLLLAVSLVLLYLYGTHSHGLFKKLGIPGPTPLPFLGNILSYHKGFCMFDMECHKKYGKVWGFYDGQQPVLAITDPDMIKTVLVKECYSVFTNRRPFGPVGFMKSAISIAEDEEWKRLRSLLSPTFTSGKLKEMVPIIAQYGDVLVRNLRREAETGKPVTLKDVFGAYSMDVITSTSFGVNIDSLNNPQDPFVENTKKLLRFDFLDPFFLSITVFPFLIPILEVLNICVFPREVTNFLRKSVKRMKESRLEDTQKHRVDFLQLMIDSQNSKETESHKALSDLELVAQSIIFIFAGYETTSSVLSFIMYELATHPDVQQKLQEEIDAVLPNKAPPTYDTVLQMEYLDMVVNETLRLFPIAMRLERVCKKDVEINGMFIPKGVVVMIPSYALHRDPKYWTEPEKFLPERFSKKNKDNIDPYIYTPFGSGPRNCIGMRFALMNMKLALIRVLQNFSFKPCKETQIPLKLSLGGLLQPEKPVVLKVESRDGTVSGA

Take `CCCOc1ccc(-c2cc(OCCN3CCc4cc(OC)c(OC)cc4C3)c3cc(OC)c(OC)cc3n2)cc1`: the inhibition in data set [1] came to 94.1%. Also, the 50% inhibitory concentration (IC50) in [2] was found to be 1.1 µM. The MIC with Staphylococcus aureus [3] is above 179 µM; against Staphylococcus aureus [10], above 100 µg/mL; in the data set with Staphylococcus aureus [11], above 100 µg/mL; against Staphylococcus aureus [12] it was 100 µg/mL (≈ 179 µM). For the same molecule, the Activity in data set [4] is 0.78 µg/mL; in the data set on Staphylococcus aureus [13] it was “Dose-dependent effect”; with Staphylococcus aureus [14] it was below 20%. In the data set on Staphylococcus aureus [5], the “synergistic potentiation of ciprofloxacin activity” value was “Active”. Also, in data set [6], the inhibition entry was “Active”. For the same molecule, the fold change (FC) in [7] was determined as 8. Besides, the outcome in the data set with Staphylococcus aureus [8] was inactive. Moreover, the CC50 at 24 h in data set [9] is 74 µg/mL (≈ 132 µM). In addition, the remaining at 2 h, 50 µM in data set [15] was determined as 62%. Also, the “inhibition (INH)” value on Cytochrome P450 3A4 was “Not Active”; at Cytochrome P450 2D6 [16], “Active”; on Cytochrome P450 2D6 [17], “Not Active”.

For the molecule `CCCOc1ccc(-c2cc(OCCN3CCCCC3)c3cc(OC)ccc3n2)cc1`, the inhibition in data set [1] amounted to 97.6%. Further, the IC50 in data set [2] is 4.2 µM. Besides, the MIC in the data set on Staphylococcus aureus [3] was 238 µM (≈ 100 µg/mL); against Staphylococcus aureus [10], 50 µg/mL (≈ 119 µM); in the data set with Staphylococcus aureus [11] it was above 100 µg/mL; against Staphylococcus aureus [12] it was 12.5 µg/mL (≈ 29.7 µM). The Activity in [4] was 0.78 µg/mL; in the data set with Staphylococcus aureus [13], “Dose-dependent effect”; in the data set with Staphylococcus aureus [14] it was below 10%. The “synergistic potentiation of ciprofloxacin activity” value in the data set on Staphylococcus aureus [5] is “Active”. In addition, the inhibition result in data set [6] was “Active”. Moreover, the fold change (FC) in [7] amounted to 8. For the same molecule, in the data set with Staphylococcus aureus [8], the outcome was inactive. The half-maximal cytotoxic concentration (CC50) at 24 h in data set [9] came out at 42 µg/mL (≈ 99.9 µM). For the same molecule, the remaining at 2 h, 50 µM in data set [15] was above 90%. The “inhibition (INH)” value on Cytochrome P450 3A4 was “Not Active”; on Cytochrome P450 2D6 [16], “Active”; at Cytochrome P450 2D6 [17], “Not Active”.
